Assay outcomes as filed in PubChem BioAssay.
Sampled rows, rich in hits. Any-hit rate of the full collection: about 4.5%.
NS3 helicase inh: inhibitors of Hepatitis C virus NS3 helicase; NS3 helicase DNA unwinding, Cy5 molecular beacon fluorescence; inhibition, % at 10.9 µM; hit rate 0.56% among 290,000;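 active means inhibition above the mean of all tested compounds plus 3 SD, set per campaign, cut at about 35% in these data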;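 further: 0% = DMSO wells and 100% = thioflavine S control wells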
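Assay system: hepatitis C virus NS3 helicase domain fragment enzyme. Also added: annealed dual-labelled DNA beacon duplex, ATP-started. Timing: 1 h reaction at 25 °C, ATP-initiated. Technique: Cy5 fluorescence at 0 and 60 min, beacon hairpin quenching. Evaluation: % inhibition of unwinding. Replication: one well per compound.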
UPR CHOP act: activators of apoptotic arm of unfolded protein response (CHOP). CHO-CHOP luciferase reporter, UPR activation, luminescence; percent of tunicamycin response over DMSO baseline. AID 449763. activation, % at 10 µM. hit rate 0.34% among 330,000;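 active means at 10 µM dose, activation of 40% or more, normalized to positive control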;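 further: 100% = tunicamycin at 10 µg/mL and 0% = DMSO alone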
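Assay system: CHO-CHOP cells, stable luciferase reporter of PERK-eIF2a-CHOP signalling / Buffer or medium: F12 plus 10% serum / Compound dosing: one dose, 10 µM in 0.5% DMSO / Times: 6 h compound treatment, 37 °C / Technique: luciferase luminescence / Read-out: % reporter activation, DMSO baseline versus tunicamycin full activation / Benchmarks: tunicamycin and DMSO controls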
PfM18AAP inh-1: blocks P. falciparum M18 aspartyl aminopeptidase. recombinant PfM18AAP, H-Glu-NHMec fluorogenic cleavage. inhibition, % at 7.35 µM. hit rate 1.2% among 290,000;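 active means inhibition above the campaign mean inhibition over all tested compounds plus 3 SD, cut at about 28% in these data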;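 further: 0% = plate median of test compound wells and 100% = 2 mM ZnCl2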
XBP1 UPR activ: activators of adaptive arm of unfolded protein response (XBP1). CHO-XBP1 luciferase reporter, IRE1-XBP1 UPR activation, luminescence; percent of tunicamycin response, DMSO as zero. activation, % at 20 µM. hit rate 0.33% among 330,000;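 active means versus positive control, 20 µM dose yields 30% or more activation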;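 further: 100% = tunicamycin at 10 µg/mL and 0% = DMSO only wells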
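Material: CHO-XBP1 cells stably carrying IRE1-XBP1-driven luciferase reporter / Amount: 1000 cells per well / Compound: 20 µM, 1% DMSO / Times: 6 h treatment, 37 °C / Detection: luciferase luminescence / Measure: % activation of reporter signal versus tunicamycin and DMSO controls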
p97 ATPase inh: blocks human p97 ATPase activity; P55072; recombinant p97 ATPase, Kinase-Glo ATP luminescence, 3 h; inhibition, % at 8 µM; hit rate 0.42% among 220,000; AID 1481; in the data active means inhibition above about 15%;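 further: 0% = DMSO vehicle and 100% = wells lacking enzyme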
CHOP inh: inhibitors of CHOP induction in ER stress response; CHO-K1 CHOP-promoter luciferase, tunicamycin-induced, 15-18 h; inhibition, % at 10 µM; hit rate 3.8% among 220,000; AID 2732;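 active means compounds that reduced the stress-induced luciferase reporter signal by more than about 70% of percent inhibition, limit read from the data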;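 further: 0% = tunicamycin plus vehicle and 100% = wells without tunicamycin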
PfM18AAP inh-2: PfM18AAP inhibition, confirmation. hit rate 28% among 2,400. shares compounds with PfM18AAP inh-1. recombinant PfM18AAP, H-Glu-NHMec fluorogenic cleavage. AID 2170. inhibition, % at 7.35 µM;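 active means mean inhibition over replicate wells above the hit cutoff set for the earlier primary screen, cut at about 29% in these data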;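 further: 0% = median of test compound wells and 100% = 2 mM ZnCl2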
CTSL1 confirm: Cathepsin L (human) inhibition, confirmation. shares compounds with PfM18AAP inh-1. purified cathepsin L1, Z-Leu-Arg-MCA fluorescence. inhibition, % at 5.96 µM. 2,400 tested, under 10 active;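 active means average inhibition across replicates above the hit cutoff set in the earlier primary screen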;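 further: 0% = median of test compound wells and 100% = Z-Phe-Ala-diazomethylketone 1 µM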
Target sequence (P07711 whole entry, looked up): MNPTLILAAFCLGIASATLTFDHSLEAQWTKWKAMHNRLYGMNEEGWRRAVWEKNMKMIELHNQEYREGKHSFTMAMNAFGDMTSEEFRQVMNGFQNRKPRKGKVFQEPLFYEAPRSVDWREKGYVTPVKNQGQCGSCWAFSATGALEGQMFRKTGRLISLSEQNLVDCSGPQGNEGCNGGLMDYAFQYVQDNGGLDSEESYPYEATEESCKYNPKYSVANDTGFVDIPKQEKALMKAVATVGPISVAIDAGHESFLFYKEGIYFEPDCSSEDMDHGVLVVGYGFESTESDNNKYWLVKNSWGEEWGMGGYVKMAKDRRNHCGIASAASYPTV
* = called active by the depositor; . = no result given.

SMILES	NS3 helicase inh	UPR CHOP act	PfM18AAP inh-1	XBP1 UPR activ	p97 ATPase inh	CHOP inh	PfM18AAP inh-2	CTSL1 confirm
Oc1ccc(N2CCN(c3nnnn3-c3ccccc3)CC2)cc1	2	-1	32*	2	5	19	-3	1
CCc1c(C)nc2ncnn2c1NCCc1ccccc1	2	2	0	4	1	41	.	.
O=C(NCCc1ccc(Cl)cc1Cl)c1cccnc1	-7	0	-8	-5	.	.	.	.
CCOc1ccc(NC(=O)Cn2sc3nc(C)cc(C)c3c2=O)cc1	0	-1	56*	-2	4	25	36*	-8
CCN(CC)S(=O)(=O)c1ccc2c(c1)N(CC(=O)NCCN1CCOCC1)C(=O)CO2	3	0	-6	0	.	.	.	.
COc1cc2c(cc1OC)CN(CC(=O)Nc1ccc(Cl)c(S(=O)(=O)N(C)C)c1)CC2	-43	-1	7	-2	2	19	.	.
CC(=O)Oc1ccc2c(=O)c(Oc3ccccc3)c(C)oc2c1OC(C)=O	11	3	44*	-3	6	40	19	-7
O=C(/C=C/c1cccc(F)c1)OCC(=O)N1CCc2ccccc21	.	2	.	-1	.	.	.	.
Cc1cc(F)ccc1S(=O)(=O)Nc1ccc(O)c(Sc2ncn[nH]2)c1	-2	1	52*	0	.	.	11	-4
O=[N+]([O-])/C(C(Cl)=C(Cl)Cl)=C(\Nc1ccc(F)cc1)n1cncn1	1	0	81*	0	0	6	79*	8
CN1CCN(CC(=O)Nc2ccccc2[N+](=O)[O-])CC1	3	-2	1	-1	4	7	.	.
Cc1ccccc1C(C(=O)NCc1ccco1)N(CC1CCCO1)C(=O)Cn1nnc2ccccc21 (centres undefined)	-6	-1	1	-4	9	-2	.	.
COC(=O)Nc1nc(Sc2ncc(C(F)(F)F)cc2Cl)n[nH]1	5	-1	69*	-2	8	-2	70*	-1
CCOC(=O)NC(=O)COC(=O)c1ccc(Sc2ncn[nH]2)c([N+](=O)[O-])c1	-4	0	89*	3	3	-16	91*	-6
CCn1c(CC(=O)Nc2ccc(C)c(Cl)c2)nnc1SCc1ccc(Cl)c(Cl)c1	4	-3	10	-4	0	9	.	.
CCOC(=O)C1(CCc2ccccc2)CCN(C(=O)c2occc2C)CC1	2	-1	2	-1	2	-1	.	.
O=C(NNc1ccccc1[N+](=O)[O-])Nc1ccccc1	-1	-2	11	1	2	38	.	.
O=C(NNc1ccc([N+](=O)[O-])cc1)Nc1ccccc1	25	1	55*	-2	.	.	32*	1
COc1ccc([N+](=O)[O-])cc1NC(=O)C1CCCN1S(=O)(=O)c1cccs1 (centres undefined)	.	1	.	-1	.	.	.	.
c1ccc(-c2noc(CSc3nnc(Cc4cccs4)n3-c3ccccc3)n2)cc1	-8	1	7	0	0	14	.	.
COc1ccc(/C=N/Nc2ncc(Br)cn2)c(OC)c1	-12	-1	38*	-5	0	40	-47	-3
Cc1cc(C)c2c(n1)SCC(=O)N2CC(=O)Nc1ccccc1Cl	19	-1	0	0	.	.	.	.
O=C(NNC(=O)c1ccc(Br)s1)c1ccc(F)c(S(=O)(=O)N2CCOCC2)c1	.	-1	.	-2	.	.	.	.
Nc1nncn1C(=O)c1ccccc1Cl	3	0	60*	-2	-4	0	55*	-1
CC(C)CC1CC(C)(c2csc(NNC(=O)c3ccccc3)n2)OC1=O (centres undefined)	-1	2	33*	2	-2	12	-10	-1
SMILES	NS3 helicase inh	UPR CHOP act	PfM18AAP inh-1	XBP1 UPR activ	p97 ATPase inh	CHOP inh	PfM18AAP inh-2	CTSL1 confirm
CC(=O)/C(C=Nc1noc(C)c1Br)=C(\C)O	-4	0	-3	-1	12	-6	.	.
CC(=O)Nc1ccc(/C=N/NC(=O)c2cc(-c3ccco3)nc3ccccc23)cc1	-3	3	-9	1	2	-11	.	.
C=CCOc1ccc(C2=NOC(C(=O)Nc3ccc4c(c3)OCCO4)C2)cc1OC (centres undefined)	-26	-3	-6	-5	.	.	.	.
Cc1ccc(S(=O)(=O)Nc2cc(Cl)ccc2-n2cncn2)cc1	.	0	.	-2	.	.	.	.
CC(C)CC(=O)NC(c1ccccc1)c1c(O)ccc2ccccc12 (centres undefined)	21	1	-2	-5	.	.	.	.
CN(C)CCCN1c2ccc([N+](=O)[O-])cc2CCc2cc([N+](=O)[O-])ccc21	.	-1	.	1	.	.	.	.
CC(C)C(C(=O)Nc1ncn[nH]1)N1C(=O)c2ccccc2C1=O (centres undefined)	-2	-1	40*	-2	1	27	56*	5
CC(C)CNC(=S)NNC(=O)c1ccc2c(c1)OCO2	3	1	17	0	0	10	.	.
O=C(NNC(=S)NC(=O)c1ccccc1[N+](=O)[O-])c1ccccc1O	4	-2	43*	-3	2	10	21	-1
Cc1c(C#N)c(O)n(C)c(=O)c1N=Nc1ccc(S(N)(=O)=O)cc1	10	.	35*	.	-3	-8	-40	5
O=C(O)c1cccc(-n2cccc2/C=C\[N+](=O)[O-])c1	28	0	11	-2	5	-12	.	.
Cc1ccc(S(=O)(=O)NCCNc2ccc([N+](=O)[O-])cc2)cc1	9	0	0	-8	.	.	.	.
CC(OC(=O)Cc1ccc(F)cc1)C(=O)NCc1ccc2c(c1)OCO2 (centres undefined)	.	1	.	1	.	.	.	.
Cc1cc(NC(=O)CSCC(=O)N(c2cccc(Cl)c2)C(C(=O)NC2CCCCC2)c2ccc(O)c(O)c2)no1 (centres undefined)	-1	4	57*	0	7	29	43*	0
CS/C(=N/S(=O)(=O)c1ccc(C)cc1)c1ccccc1	11	-1	1	-3	4	37	.	.
COC(=O)c1c(N)sc(C(=O)NCCc2ccccc2)c1C	9	-10	40*	-11	.	.	-11	-5
NS(=O)(=O)c1ccc(O)c(NC(=O)c2ccc([N+](=O)[O-])cc2)c1	3	-3	-3	-3	1	3	.	.
Nc1ccc(CNc2ncn[nH]2)cc1	2	1	27	-1	6	8	.	.
CCc1ccc(N2CSC3=C(C#N)C(c4cccs4)CC(=O)N3C2)cc1 (centres undefined)	27	1	44*	1	7	0	-5	1
COc1cc(/C=N/NC(=O)Cc2csc(N3CCOCC3)n2)cc(OC)c1O	17	-1	32*	-4	-5	6	-37	0
